In ChEMBL document CHEMBL1145518, “Potent immune-modulating and anticancer effects of NKT cell stimulatory glycolipids” (2007):
Calls of active or inactive are those of the source. The calls are words filed in the database; no cut-off is given here.

How the values were obtained:
[1] = Induction of IL15 secretion in human CD161+ CD3+ NKT cells at 10 ug/ml after 18 hrs relative to basal level; format: functional
Method in brief: (§1)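 Human Vα24i NKT cell lines were expanded for 10 days on irradiated (3,000 rad) autologous immature DCs with 10 units/ml IL-2. The cells (1 × 10^5) were cocultured with 5 × 10^4 irradiated immature CD14+ DCs plus glycolipid at 10 μg/ml. Supernatants were collected at 18 h and read on a 22-plex Luminex bead panel. Triplicates, mean ± SD.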

Mus musculus [2] = assay: Induction of IFN-gamma secretion in BALB/c mouse serum at 2 ug, iv after 18 hrs relative to control; format: functional
Method in brief: (§2)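 BALB/c mice received an i.v. injection of 100 μl of glycolipid diluted to 20 μg/ml in saline from DMSO stock, with 1% DMSO as vehicle. Serum cytokines/chemokines were measured at 2 and 18 h after injection.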

[3] = Induction of RANTES secretion in human CD161+ CD3+ NKT cells at 10 ug/ml after 18 hrs relative to basal level; format: functional; method in brief: as §1
[4] = Induction of MCP1 secretion in human CD161+ CD3+ NKT cells at 10 ug/ml after 18 hrs relative to basal level; format: functional; method in brief: as §1
Mus musculus [5] = assay: Induction of KC secretion in BALB/c mouse serum at 2 ug, iv after 2 hrs relative to control; format: functional; method in brief: as §2
Mus musculus [6] = assay: Induction of IL4 secretion in BALB/c mouse serum at 2 ug, iv after 2 hrs relative to control; format: functional; method in brief: as §2
Mus musculus [7] = assay: Induction of IL12p40 secretion in BALB/c mouse serum at 2 ug, iv after 18 hrs relative to control; format: functional; method in brief: as §2
[8] = Induction of IL8 secretion in human CD161+ CD3+ NKT cells at 10 ug/ml after 18 hrs relative to basal level; format: functional; method in brief: as §1
Mus musculus [9] = assay: Induction of MIPbeta secretion in BALB/c mouse serum at 2 ug, iv after 2 hrs relative to control; format: functional; method in brief: as §2
Mus musculus [10] = assay: Induction of IL3 secretion in BALB/c mouse serum at 2 ug, iv after 2 hrs relative to control; format: functional; method in brief: as §2
Mus musculus [11] = assay: Induction of IL2 secretion in BALB/c mouse serum at 2 ug, iv after 2 hrs relative to control; format: functional; method in brief: as §2
[12] = Induction of GM-CSF secretion in human CD161+ CD3+ NKT cells at 10 ug/ml after 18 hrs relative to basal level; format: functional; method in brief: as §1
Mus musculus [13] = assay: Increase in CD8/CD4 T cell ratio in BALB/c mouse at 2 ug, iv after 72 hrs by flow cytometry; format: functional, organism-based
[14] = Induction of IL12p70 secretion in human CD161+ CD3+ NKT cells at 10 ug/ml after 18 hrs relative to basal level; format: functional; method in brief: as §1
Mus musculus [15] = assay: Induction of GM-CSF secretion in BALB/c mouse serum at 2 ug, iv after 2 hrs relative to control; format: functional; method in brief: as §2
Mus musculus [16] = assay: Induction of IL6 secretion in BALB/c mouse serum at 2 ug, iv after 2 hrs relative to control; format: functional; method in brief: as §2
Mus musculus [17] = assay: Induction of IL13 secretion in BALB/c mouse serum at 2 ug, iv after 2 hrs relative to control; format: functional; method in brief: as §2
Mus musculus [18] = assay: Induction of TNFalpha secretion in BALB/c mouse serum at 2 ug, iv after 18 hrs relative to control; format: functional; method in brief: as §2
[19] = Induction of MIPalpha secretion in human CD161+ CD3+ NKT cells at 10 ug/ml after 18 hrs relative to basal level; format: functional; method in brief: as §1
[20] = Induction of IL10 secretion in human CD161+ CD3+ NKT cells at 10 ug/ml after 18 hrs relative to basal level; format: functional; method in brief: as §1
[21] = Induction of IFN-gamma secretion in human CD161+ CD3+ NKT cells at 10 ug/ml after 18 hrs relative to basal level; format: functional; method in brief: as §1
[22] = Induction of IL2 secretion in human CD161+ CD3+ NKT cells at 10 ug/ml after 18 hrs relative to basal level; format: functional; method in brief: as §1
Mus musculus [23] = assay: Induction of IL1-beta secretion in BALB/c mouse serum at 2 ug, iv after 18 hrs relative to control; format: functional; method in brief: as §2
[24] = Induction of TNFalpha secretion in human CD161+ CD3+ NKT cells at 10 ug/ml after 18 hrs relative to basal level; format: functional; method in brief: as §1
Mus musculus [25] = assay: Induction of IL10 secretion in BALB/c mouse serum at 2 ug, iv after 18 hrs relative to control; format: functional; method in brief: as §2
[26] = Induction of IL3 secretion in human CD161+ CD3+ NKT cells at 10 ug/ml after 18 hrs relative to basal level; format: functional; method in brief: as §1
4T1 = assay: Antitumor activity in mouse 4T1 cells xenografted BALB/c mouse assessed as suppression of tumor growth at 2 ug, iv; format: functional, cell-based
Method in brief: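 BALB/c mice (n = 6) were inoculated s.c. with 4T1 breast cancer cells. From day 3 they were treated i.v. with glycolipid or vehicle twice weekly for 4 weeks. Tumor volume was recorded every 3 days for 1 month, and survival was monitored up to 54 days.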

[27] = Induction of IL4 secretion in human CD161+ CD3+ NKT cells at 10 ug/ml after 18 hrs relative to basal level; format: functional; method in brief: as §1
Mus musculus [28] = assay: Induction of IL12p70 secretion in BALB/c mouse serum at 2 ug, iv after 18 hrs relative to control; format: functional; method in brief: as §2
[29] = Induction of IL13 secretion in human CD161+ CD3+ NKT cells at 10 ug/ml after 18 hrs relative to basal level; format: functional; method in brief: as §1
[30] = Induction of IL6 secretion in human CD161+ CD3+ NKT cells at 10 ug/ml after 18 hrs relative to basal level; format: functional; method in brief: as §1
[31] = Induction of IL12p40 secretion in human CD161+ CD3+ NKT cells at 10 ug/ml after 18 hrs relative to basal level; format: functional; method in brief: as §1
TC1 = assay: Antitumor activity in TC1 cells xenografted C57BL/6 mouse assessed as suppression of tumor growth at 2 ug, iv; format: functional, cell-based
Method in brief: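 C57BL/6 mice (n = 5/group) were inoculated i.v. with TC-1 lung cancer cells. They were then treated i.v. with 2 μg glycolipid per mouse, or 100 μl of 1% DMSO, twice weekly for 4 weeks. Kaplan–Meier survival and body weight were followed, with tumor-free mice as an additional control.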

Mus musculus [32] = assay: Induction of RANTES secretion in BALB/c mouse serum at 2 ug, iv after 2 hrs relative to control; format: functional; method in brief: as §2
Mus musculus [33] = assay: Induction of MCP1 secretion in BALB/c mouse serum at 2 ug, iv after 2 hrs relative to control; format: functional; method in brief: as §2
Mus musculus [34] = assay: Activation of B cells in BALB/c mouse at 2 ug, iv after 72 hrs by flow cytometry; format: functional, organism-based
dendritic [35] = assay: Activation of TCR in human immature dendritic cells assessed as increase in CREB phosphorylation; format: cell-based
Method in brief: (§3)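 Human HeLa, HeLa-CD1d or autologous immature DCs were loaded with glycolipid at 10 μg/ml, or DMSO, for 2 h. Then 3 × 10^5 naïve CD161+/CD3+ NKT cells were added; these were bead-isolated and kept in 100 units/ml IL-2. After 5–10 min the cells were washed and lysed at 4°C. Phospho-CD3ε, ERK1/2 (Thr-185/Tyr-187) and CREB (Ser-133) were read by Luminex bead assay as median fluorescence normalized to total protein, expressed as fold over 1% DMSO.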

HeLa [36] = assay: Activation of TCR in human HeLa cells overexpressing CD1d assessed as increase in ERK1/2 phosphorylation; format: cell-based; method in brief: as §3
dendritic [37] = assay: Activation of TCR in human immature dendritic cells assessed as increase in CD3epsilon phosphorylation; format: cell-based; method in brief: as §3
dendritic [38] = assay: Activation of TCR in human immature dendritic cells assessed as increase in ERK1/2 phosphorylation; format: cell-based; method in brief: as §3
NKT = assay: Stimulation of cell expansion of human invariant CD161+/ Valpha24+/ CD56+/ CD3+ NKT cells by flow cytometry method; format: functional, cell-based
Method in brief: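 CD56+ NK/NKT mixtures (2 × 10^6) were isolated from human leukopaks with anti-CD56 microbeads. They were cocultured with 4 × 10^5 autologous immature CD14+ DCs pulsed with glycolipid at 3 μg/ml, or with 0.3% DMSO, on day 2 for 18 h. Suspension cells were then transferred and kept in 100 units/ml IL-2 with fresh medium every 3 days. On day 9, CD161+/Vα24TCR+ cells were gated by flow cytometry and total Vα24i NKT cells counted. Triplicates, mean ± SD.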

HeLa [39] = assay: Activation of TCR in human HeLa cells overexpressing CD1d assessed as increase in CD3epsilon phosphorylation; format: cell-based; method in brief: as §3
HeLa [40] = assay: Activation of TCR in human HeLa cells overexpressing CD1d assessed as increase in CREB phosphorylation; format: cell-based; method in brief: as §3

CCCCCCCCCCCCCCCCCCCCCCCCCC(=O)N[C@@H](CO[C@H]1O[C@H](C(=O)O)[C@H](O)[C@H](O)[C@H]1O)[C@H](O)[C@H](O)CCCCCCCCCCCCCC
Activity [1]: 1.7 | Activity (Mus musculus [2]): 27.5 | Activity [3]: 1.6 | Activity [4]: 1.2 | Activity (Mus musculus [5]): 16.1 | Activity (Mus musculus [6]): 21.2 | Activity (Mus musculus [7]): 4.4 | Activity [8]: 1.4 | Activity (Mus musculus [9]): 1.8 | Activity (Mus musculus [10]): 10.4 | Activity (Mus musculus [11]): 21.5 | Activity [12]: 2 | Activity (Mus musculus [13]): Active | Activity [14]: 2.7 | Activity (Mus musculus [15]): 37.6 | Activity (Mus musculus [16]): 4.9 | Activity (Mus musculus [17]): 1.7 | Activity (Mus musculus [18]): 8.7 | Activity [19]: 3.3 | Activity [20]: 0.7 | Activity [21]: 3.4 | Activity [22]: 2.3 | Activity (Mus musculus [23]): 4.8 | Activity [24]: 1.7 | Activity (Mus musculus [25]): 1.5 | Activity [26]: 1.3 | Activity (4T1): Active | Activity [27]: 1.5 | Activity (Mus musculus [28]): 1.4 | Activity [29]: 1.1 | Activity [30]: 1 | Activity [31]: 1.8 | Activity (TC1): Active | Activity (Mus musculus [32]): 2.8 | Activity (Mus musculus [33]): 8

CCCCCCCCCCCCCC[C@@H](O)[C@@H](O)[C@H](CO[C@H]1O[C@H](CO)[C@H](O)[C@H](O)[C@H]1O)NC(=O)CCCCCCCc1ccccc1
Activity [1]: 2.8 | Activity (Mus musculus [2]): 48.3 | Activity [3]: 1.7 | Activity [4]: 1 | Activity (Mus musculus [5]): 11 | Activity (Mus musculus [6]): 53.1 | Activity (Mus musculus [7]): 3.8 | Activity [8]: 1.8 | Activity (Mus musculus [9]): 3.8 | Activity (Mus musculus [10]): 2.4 | Activity (Mus musculus [11]): 70.3 | Activity [12]: 6.7 | Activity (Mus musculus [34]): Active | Activity (dendritic [35]): 204 | Activity (HeLa [36]): 14.6 | Activity (dendritic [37]): 21.3 | Activity (Mus musculus [13]): Active | Activity [14]: 4.7 | Activity (Mus musculus [15]): 2.9 | Activity (Mus musculus [16]): 2.8 | Activity (Mus musculus [17]): 10.9 | Activity (Mus musculus [18]): 22.4 | Activity [19]: 3.3 | Activity [20]: 2.3 | Activity [21]: 6.4 | Activity [22]: 6.1 | Activity (Mus musculus [23]): 4.7 | Activity [24]: 8.1 | Activity (dendritic [38]): 48.3 | Activity (Mus musculus [25]): 1.3 | Activity [26]: 4.2 | Activity (4T1): Active | Activity [27]: 2.6 | Activity (Mus musculus [28]): 2.6 | Activity (NKT): Active | Activity [29]: 1.7 | Activity [30]: 2.2 | Activity (HeLa [39]): 10 | Activity [31]: 2.3 | Activity (HeLa [40]): 117 | Activity (TC1): Active | Activity (Mus musculus [32]): 2.3 | Activity (Mus musculus [33]): 19.4
